MEKK2wt PB1 HTS: modulators of MEK5 binding to wildtype MEKK2, primary screen, biochemical, multiplex bead flow cytometry, Alexa488-MEK5; Mitogen-activated protein kinase kinase kinase 2 (Homo sapiens), Q9Y2U5; Alexa488-MEK5 binding to MEKK2 WT; actives lie on both sides; binding response (% of control), % at 10 µM; 290,000 compounds, 1.1% hits; AID 1531, 2009; in the data active = binding response below about 67% or above about 130%
Arr AP2 block: inhibitors of beta-arrestin/AP2 binding, primary screen, biochemical, GPCR trafficking, flow cytometry; beta-arrestin 1 C-terminal peptide binding to AP2 beta2-adaptin appendage (human); FITC-arrestin peptide / GST-AP2 beads; AP2 beta2 appendage carries R879A mutation; inhibition, % at 10 µM; 340,000 compounds, 0.31% hits; AID 504490, 2011;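 active = inhibition above a set limit, near 3 SD of compounds lacking own fluorescence, cut at about 54% in these data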
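System: GST-AP2 R879A bound to glutathione beads, E. coli-expressed. Also added: 50 nM FITC-arrestin peptide. Schedule: compound with beads 12 min RT, then probe 1 h RT. Signal: bead flow cytometry, FITC channel. Read-out basis: percent response.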
MEKK2mut PB1 HTS: MEK5 binding signal on mutant MEKK2 PB1, primary screen, biochemical, multiplex bead flow cytometry, Alexa488-MEK5. Alexa488-MEK5 binding to MEKK2 mutant. percent response, % at 10 µM. 290,000 compounds, 0.35% hits; in the data active = percent response above about 24%, passing the limit was not always enough
MEKK3 PB1 HTS: modulators of MEKK3-MEK5 PB1 binding, primary screen, biochemical, wildtype MEKK3, multiplex bead flow cytometry, Alexa488-MEK5. Mitogen-activated protein kinase kinase kinase 3 (Homo sapiens), Q99759. bead-based flow cytometry, Alexa488-MEK5 binding to MEKK3; actives lie on both sides; 0 = blocked by unlabeled MEK5, 100 = vehicle. binding response (% of control), % at 10 µM. 290,000 compounds, 1.4% hits;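 active = binding response more than 3 SD above or below the average of its plate-row segment, actives on both sides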;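 also: Alexa488 bead fluorescence after subtracting the streptavidin-only scavenger bead signal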
Target sequence (Q99759 whole entry, looked up): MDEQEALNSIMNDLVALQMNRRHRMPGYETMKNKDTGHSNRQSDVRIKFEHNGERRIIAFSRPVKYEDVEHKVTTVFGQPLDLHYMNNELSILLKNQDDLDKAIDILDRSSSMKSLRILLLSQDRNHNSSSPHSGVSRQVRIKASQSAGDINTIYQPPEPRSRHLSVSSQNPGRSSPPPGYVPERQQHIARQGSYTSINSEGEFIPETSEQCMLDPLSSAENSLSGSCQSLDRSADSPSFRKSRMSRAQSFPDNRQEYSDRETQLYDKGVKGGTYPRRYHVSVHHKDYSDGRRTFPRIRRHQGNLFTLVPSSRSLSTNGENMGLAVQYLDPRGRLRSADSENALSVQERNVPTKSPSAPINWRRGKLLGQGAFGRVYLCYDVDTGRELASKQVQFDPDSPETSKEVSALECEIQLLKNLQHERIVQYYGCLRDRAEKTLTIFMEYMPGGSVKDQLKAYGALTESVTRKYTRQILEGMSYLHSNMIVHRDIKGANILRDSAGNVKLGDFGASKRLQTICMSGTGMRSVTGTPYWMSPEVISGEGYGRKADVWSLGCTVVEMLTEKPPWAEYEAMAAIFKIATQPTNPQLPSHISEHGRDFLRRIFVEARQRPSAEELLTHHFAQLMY
MEKK2wt confirm: modulators of MEK5 binding to wildtype MEKK2, confirmation, biochemical, single concentration, multiplex bead flow cytometry; shares compounds with MEKK3 PB1 HTS; Alexa488-MEK5 binding to MEKK2 WT; actives lie on both sides; binding response (% of control), % at 10 µM; 5,900 compounds, 2.4% hits; in the data active = binding response below about 16% or above about 210%; inactive = in between
MEKK2mut-MEK5: mutant MEKK2 PB1-MEK5 binding signal retest – biochemical, single concentration, multiplex bead flow cytometry, confirmation. percent response, % at 10 µM. Alexa488-MEK5 binding to MEKK2 mutant. 5,900 compounds, 2% hits. shares compounds with MEKK3 PB1 HTS; in the data active = percent response mostly above about 71%, no sharp cut-off; inactive = mostly below about 38%;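 also: higher means compound restores mutant binding toward wildtype level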
MEKK3 confirm: MEKK3 wild-type PB1 binding to MEK5, inhibitors, confirmation, biochemical, bead multiplex flow cytometry, single concentration, wildtype. shares compounds with MEKK3 PB1 HTS. Alexa488-MEK5 binding to MEKK3; stronger effect = lower value. binding response (% of control), % at 10 µM. 5,900 compounds, 1.8% hits. AID 1894, 2009;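 active = binding response below 72% of control, or above a set upper limit, though filed actives all read lower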
Of the large screens only hits and unclear results are named; the others gave an inactive call (follow-up assays come after a bar, where shown); [ ] = dose if it differs, or a comment. Sampled rows, rich in hits. Any-hit rate of the full collection: about 2.3%.

CCn1c(=O)n(CC)c2cc(N3CCCC3)c(NC(=O)c3ccccc3OC)cc21	none
CC12CCCC[C@@H]1CCC1C2CCC2(C)C1CC[C@@]2(O)CNCCO (some centres not stated)	MEKK2wt PB1 HTS 136, MEKK2mut PB1 HTS 25 | MEKK2wt confirm inactive | MEKK2mut-MEK5 inactive | MEKK3 confirm inactive
COc1cc(OC)c(NC(=O)c2sc3ncn(CC(=O)N4CCOCC4)c(=O)c3c2C)cc1Cl	none
CCOP(=O)(c1ccccc1)C(O)c1ccc(Br)cc1 (configuration not stated)	MEKK3 PB1 HTS 134 | MEKK2wt confirm inactive | MEKK2mut-MEK5 inactive | MEKK3 confirm inactive
COc1ccc(CNCCNC(=O)c2cccs2)c(OC)c1OC	none
CCc1ccc(Nc2n[n+](-c3ccccc3)c(/C=C/c3ccccc3)s2)cc1	MEKK2wt PB1 HTS 189.0, MEKK2mut PB1 HTS 25.0 (no result: Arr AP2 block) | MEKK2wt confirm inactive | MEKK2mut-MEK5 inactive | MEKK3 confirm inactive
CCc1ccc2[nH]c(=O)c(CN(CCN(C)C)C(=S)NCc3ccco3)cc2c1	none
COc1ccc(Cn2cc3c(-c4ccc(F)cc4)nnc-3c3cc(OC)c(OC)cc32)cc1	MEKK2wt PB1 HTS 188.0, MEKK2mut PB1 HTS 57.0 | MEKK2wt confirm 208.0 | MEKK2mut-MEK5 81.0 | MEKK3 confirm inactive
O=C(Nc1ccc(N2CCOCC2)cc1N1CCOCC1)c1ccc(F)cc1	none (no result: MEKK2wt PB1 HTS, MEKK2mut PB1 HTS, MEKK3 PB1 HTS)
COC(=O)C1=C(C)NC(=O)NC1c1ccc(-c2ccc(Cl)cc2)o1 (configuration not stated)	MEKK2wt PB1 HTS 4.0[inhibitor] | MEKK2wt confirm inactive | MEKK2mut-MEK5 inactive | MEKK3 confirm inactive
COc1ccc(-c2nc(/C=C3\C(C)=Nc4ccccc43)c(O)o2)cc1	none
CCC(=Cc1ccccc1O)c1ccncc1	none (no result: MEKK2wt PB1 HTS, MEKK2mut PB1 HTS, MEKK3 PB1 HTS)
O=c1cc(-c2ccc(F)cc2)oc2ccccc12	MEKK2wt PB1 HTS 2.0[inhibitor], MEKK3 PB1 HTS 2.0[inhibitor] | MEKK2wt confirm inactive | MEKK2mut-MEK5 inactive | MEKK3 confirm inactive
CSc1cc(C)c(OCC(=O)Nc2ccc(NC(C)=O)cc2)c(C)c1	none
COc1ccc(C(CC(=O)c2ccc(O)cc2)S(=O)(=O)c2ccc(C)cc2)cc1 (configuration not stated)	MEKK2wt PB1 HTS 37[inhibitor], MEKK3 PB1 HTS 26[inhibitor] | MEKK2wt confirm inactive | MEKK2mut-MEK5 inactive | MEKK3 confirm inactive
O=C(O)c1ccccc1N1C(=O)c2cccc3cccc(c23)C1=O	none
O=C(C1CCN(S(=O)(=O)c2cnc[nH]2)CC1)N1CCN(c2ccc([N+](=O)[O-])cc2)CC1	none
Cc1ccc(S(=O)(=O)c2c(N)n(-c3ccccc3)c3nc4ccccc4nc23)cc1	MEKK3 PB1 HTS 136.0 | MEKK2wt confirm inactive | MEKK2mut-MEK5 inactive | MEKK3 confirm inactive
CN1CCN(CC(=O)Nc2nc(-c3c[nH]c4ccccc34)cs2)CC1	MEKK2wt PB1 HTS 145.0 | MEKK2wt confirm inactive | MEKK2mut-MEK5 inactive | MEKK3 confirm inactive
CS(=O)(=O)N(Cc1ccc(Cl)cc1)c1ccc(C(=O)NCC2CCCO2)cc1 (configuration not stated)	none
CCOc1ccc(NC(=S)NCCCN2CCN(c3ccc(OC)cc3)CC2)cc1	MEKK2wt PB1 HTS 140.0 | MEKK2wt confirm inactive | MEKK2mut-MEK5 inactive | MEKK3 confirm inactive
CCC(C)NCCOc1cccc(Br)c1 (configuration not stated)	MEKK3 PB1 HTS 157.0 | MEKK2wt confirm inactive | MEKK2mut-MEK5 inactive | MEKK3 confirm inactive
CCc1nc(N2CCCC2C(=O)O)c2oc3ccccc3c2n1 (configuration not stated)	MEKK3 PB1 HTS 57[inhibitor] | MEKK2wt confirm inactive | MEKK2mut-MEK5 inactive | MEKK3 confirm inactive
O=C(NC1CCCCC1)C(=S)N1CCCC1	none
CCOc1ccc(NC(=S)NCCCc2ccccc2)cc1	none
CN1C/C(=C/c2cccnc2)C(=O)/C(=C/c2cccnc2)C1	MEKK3 PB1 HTS 59[inhibitor] | MEKK2wt confirm inactive | MEKK2mut-MEK5 inactive | MEKK3 confirm inactive
Cc1cc(C)cc(C(=O)OCC(=O)NC(=O)NC2CCCC2)c1	none (no result: MEKK2wt PB1 HTS, MEKK2mut PB1 HTS, MEKK3 PB1 HTS)
O=C(NN1C(=O)c2ccccc2NC1c1ccc([N+](=O)[O-])o1)c1ccc([N+](=O)[O-])cc1 (configuration not stated)	none
CC(=O)Nc1ccc(/C(C)=N/NS(=O)(=O)c2ccccc2)cc1	MEKK3 PB1 HTS 128 | MEKK2wt confirm inactive | MEKK2mut-MEK5 inactive | MEKK3 confirm inactive

Screening data as filed in PubChem BioAssay.
